*1 amine or outer side, *2 acyl side, *3 side chain or, on linkers, in order; H or OH if unused. Where a SMILES comes first, the peptide text is derived from it. [ ]: non-standard residue; d: D form. The star is where a group is joined. X1 = O=C(COCC(=O)*)Nc1ccc(-c2c3nc(c(-c4ccccc4)c4ccc([nH]4)c(-c4ccccc4)c4nc(c(-c5ccccc5)c5ccc2[nH]5)C=C4)C=C3)cc1; NH(CH2CH2O)6CH2CO = O=C(COCCOCCOCCOCCOCCOCCN[*:1])[*:2]
Key:
HEp-2 [1] = assay: Cellular uptake in human HEp2 cells at 10 uM; assay type: ADME, cell-based; details: hep-2, 10 µM
How it was run: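 HEp2 cells seeded at 10 000 per well and grown overnight, then exposed to 10 µM conjugate (diluted into medium from 10 mM water stocks) for 0, 1, 2, 4, 8 and 24 h. After PBS wash, cells lysed in 0.25% Triton X-100/PBS. Conjugate quantified by fluorescence at 410/650 nm (ex/em), and cell number by CyQuant.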

HEp-2 [2] = assay: Dark cytotoxicity against human HEp2 cells at 100 uM; assay type: functional, cell-based
How it was run: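 HEp2 cells seeded at 10 000 per well and allowed 36-48 h to attach. They were given increasing conjugate concentrations up to 100 µM and incubated overnight without light. Viability was read with Cell Titer Blue fluorescence at 520/584 nm and normalized to untreated cells (100%) and 0.2% saponin-treated cells (0%).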

HEp-2 [3] = assay: Phototoxicity against human HEp2 cells at 10 uM; assay type: cell-based
How it was run: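 HEp2 cells seeded and attached 36-48 h, then loaded overnight with conjugate at 0, 0.625, 1.25, 2.5, 5 and 10 µM. Medium was swapped for medium with 50 mM HEPES pH 7.4. Cells were irradiated on ice for 10 min with a 100 W halogen lamp through a 610 nm long-pass filter and a water IR filter, about 0.5 J/cm2. After overnight incubation, viability was read by Cell Titer Blue.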

[4] = Homo sapiens, HEp-2, read-out: IC50

Activity (HEp-2 [1])	SMILES	IC50 (HEp-2 [2]; [4])	IC50 (HEp-2 [3]; hep-2)	IC50 (HEp-2 [2]; hep-2)	IC50 (HEp-2 [3]; Homo sapiens, HEp-2, light or radiation study, read-out: IC50)
Active	NCCCC[C@H](NC(=O)[C@H](CCCN=C(N)N)NC(=O)CNC(=O)COCCOCCOCCOCCOCCOCCNC(=O)COCC(=O)Nc1ccc(-c2c3nc(c(-c4ccccc4)c4ccc([nH]4)c(-c4ccccc4)c4nc(c(-c5ccccc5)c5ccc2[nH]5)C=C4)C=C3)cc1)C(=O)N[C@@H](CCCCN)C(=O)N[C@@H](CCCN=C(N)N)C(=O)N[C@@H](CCCN=C(N)N)C(=O)N[C@@H](CCC(N)=O)C(=O)N[C@@H](CCCN=C(N)N)C(=O)N[C@@H](CCCN=C(N)N)C(=O)N[C@@H](CCCN=C(N)N)C(=O)N1CCC[C@H]1C(=O)N1CCC[C@H]1C(=O)N[C@@H](CCC(N)=O)C(N)=O	30 µM	Active	–	–
Active	N=C(N)NCCC[C@H](NC(=O)CNC(=O)COCCOCCOCCOCCOCCOCCNC(=O)COCC(=O)Nc1ccc(-c2c3nc(c(-c4ccccc4)c4ccc([nH]4)c(-c4ccccc4)c4nc(c(-c5ccccc5)c5ccc2[nH]5)C=C4)C=C3)cc1)C(=O)N[C@@H](CCCN=C(N)N)C(=O)N[C@@H](CCCN=C(N)N)C(=O)N[C@@H](CCCN=C(N)N)C(=O)N[C@@H](CCCN=C(N)N)C(=O)N[C@@H](CCCNC(=N)N)C(=O)N[C@@H](CCCNC(=N)N)C(=O)N[C@@H](CCCN=C(N)N)C(=O)O	75 µM	Active	–	–
Active	NCCCC[C@H](NC(=O)[C@H](CCCN=C(N)N)NC(=O)CNC(=O)COCC(=O)NCCOCCOCCOCCOCCOCCOCCOCCNC(=O)COc1ccc(-c2c3nc(c(-c4ccc(OCC(=O)O)cc4)c4ccc([nH]4)c(-c4ccc(OCC(=O)O)cc4)c4nc(c(-c5ccc(OCC(=O)O)cc5)c5ccc2[nH]5)C=C4)C=C3)cc1)C(=O)N[C@@H](CCCCN)C(=O)N[C@@H](CCCN=C(N)N)C(=O)N[C@@H](CCCN=C(N)N)C(=O)N[C@@H](CCC(N)=O)C(=O)N[C@@H](CCCN=C(N)N)C(=O)N[C@@H](CCCN=C(N)N)C(=O)N[C@@H](CCCN=C(N)N)C(=O)N1CCC[C@H]1C(=O)N1CCC[C@H]1C(=O)N[C@@H](CCC(N)=O)C(N)=O	–	Not Active	Not Active	–
Active	CC(C)[C@H](NC(=O)[C@H](CCCCN)NC(=O)[C@H](CCCN=C(N)N)NC(=O)[C@H](CCCCN)NC(=O)[C@H](CCCCN)NC(=O)[C@H](CCCCN)NC(=O)[C@@H]1CCCN1C(=O)CNC(=O)COCC(=O)NCCOCCOCCOCCOCCOCCOCCOCCNC(=O)COc1ccc(-c2c3nc(c(-c4ccc(OCC(=O)O)cc4)c4ccc([nH]4)c(-c4ccc(OCC(=O)O)cc4)c4nc(c(-c5ccc(OCC(=O)O)cc5)c5ccc2[nH]5)C=C4)C=C3)cc1)C(N)=O	–	Not Active	Not Active	–
Active	CC(C)[C@H](NC(=O)[C@H](CCCCN)NC(=O)[C@H](CCCN=C(N)N)NC(=O)[C@H](CCCCN)NC(=O)[C@H](CCCCN)NC(=O)[C@H](CCCCN)NC(=O)[C@@H]1CCCN1C(=O)CNC(=O)COCCOCCOCCOCCOCCOCCNC(=O)COCC(=O)Nc1ccc(-c2c3nc(c(-c4ccccc4)c4ccc([nH]4)c(-c4ccccc4)c4nc(c(-c5ccccc5)c5ccc2[nH]5)C=C4)C=C3)cc1)C(N)=O (X1-[NH(CH2CH2O)6CH2CO]GPKKKRKV-NH2)	90 µM	–	–	1.5 µM

Reference: ChEMBL document CHEMBL1149419, “Peptide-mediated cell transport of water soluble porphyrin conjugates” (J Med Chem, 2006)
